According to ChEMBL document CHEMBL1157638, “Fluorescent epigenetic small molecule induces expression of the tumor suppressor ras-association domain family 1A and inhibits human prostate xenograft” (J Med Chem, 2010):
Active and inactive are the calls of the source. The rule behind the calls is not given here.

What was measured:
LOX IMVI = assay: Growth inhibition of human LOXIMVI cells assessed as cell growth at 10 nM relative to untreated control; type: functional; settings: read-out: Activity
Mus musculus = assay: Toxicity in BALB/c mouse up to 550 mg/kg, po; type: organism-based; design: dose 550 mg/kg, route oral; settings: in vivo
UACC-62 = assay: Growth inhibition of human UACC62 cells assessed as cell growth at 1 uM relative to untreated control; type: functional; settings: read-out: Activity
OVCAR-3 [1] = assay: Growth inhibition of human OVCAR-3 cells assessed as cell growth at 10 uM relative to untreated control; type: functional; settings: read-out: Activity
OVCAR-4 [2] = assay: Growth inhibition of human OVCAR4 cells assessed as cell growth at 1 nM relative to untreated control; type: functional; settings: read-out: Activity
NCI-H522 = assay: Growth inhibition of human NCI-H522 cells assessed as cell growth at 10 uM relative to untreated control; type: functional; settings: read-out: Activity
MDA-MB-231 = assay: Growth inhibition of human MDA-MB-231 cells; type: functional
HOP-92 = assay: Growth inhibition of human HOP92 cells assessed as cell growth at 100 nM relative to untreated control; type: functional; settings: read-out: Activity
Procedure, shortened: (§1)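 Run externally at the National Cancer Institute as a 59-cell-line panel screen, with concentrations up to 100 μM. Growth was scored relative to control, where negative growth or total cell kill was possible. Data are in the Supporting Information.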

PC-3 [3] = assay: Growth inhibition of human PC3 cells assessed as cell growth at 10 uM relative to untreated control; type: functional; settings: read-out: Activity
SK-OV-3 [4] = assay: Growth inhibition of human SKOV3 cells assessed as cell growth at 100 nM relative to untreated control; type: functional; settings: read-out: Activity
NCI-H23 [5] = assay: Growth inhibition of human NCI-H23 cells assessed as cell growth at 10 uM relative to untreated control; type: functional; settings: read-out: Activity
[6] = Growth inhibition of human […] cells assessed as cell growth at 10 uM relative to untreated control; type: functional; settings: read-out: Activity
A498 [7] = assay: Growth inhibition of human A498 cells; type: functional
SF-539 [8] = assay: Growth inhibition of human SF539 cells; type: functional; settings: read-out: LC50 (the source's name)
K562 [9] = assay: Growth inhibition of human K562 cells assessed as cell growth at 1 nM relative to untreated control; type: functional; settings: read-out: Activity
COLO 205 [10] = assay: Growth inhibition of human COLO205 cells; type: functional
[11] = Growth inhibition of human […] cells assessed as cell growth at 100 nM relative to untreated control; type: functional; settings: read-out: Activity
SN12C = assay: Growth inhibition of human SN12C cells assessed as cell growth at 10 nM relative to untreated control; type: functional; settings: read-out: Activity
NCI-H23 [12] = assay: Growth inhibition of human NCI-H23 cells assessed as cell growth at 10 nM relative to untreated control; type: functional; settings: read-out: Activity
HT-29 = assay: Growth inhibition of human HT-29 cells assessed as cell growth at 10 nM relative to untreated control; type: functional; settings: read-out: Activity
SF-268 = assay: Growth inhibition of human SF268 cells assessed as cell growth at 100 nM relative to untreated control; type: functional; settings: read-out: Activity
NCI-H460 [13] = assay: Growth inhibition of human NCI-H460 cells assessed as cell growth at 10 nM relative to untreated control; type: functional; settings: read-out: Activity
A498 [14] = assay: Growth inhibition of human A498 cells assessed as cell growth at 10 nM relative to untreated control; type: functional; settings: read-out: Activity
OVCAR-3 [15] = assay: Growth inhibition of human OVCAR-3 cells assessed as cell growth at 100 nM relative to untreated control; type: functional; settings: read-out: Activity
TK-10 = assay: Growth inhibition of human TK10 cells assessed as cell growth at 100 nM relative to untreated control; type: functional; settings: read-out: Activity
EKVX = assay: Growth inhibition of human EKVX cells assessed as cell growth at 10 uM relative to untreated control; type: functional; settings: read-out: Activity; procedure, shortened: as §1
Malme-3M [16] = assay: Growth inhibition of human MALME-3M cells assessed as cell growth at 10 uM relative to untreated control; type: functional; settings: read-out: Activity
UACC-257 = assay: Growth inhibition of human UACC257 cells; type: functional
NCI-H460 [17] = assay: Growth inhibition of human NCI-H460 cells; type: functional
COLO 205 [18] = assay: Growth inhibition of human COLO205 cells assessed as cell growth at 10 uM relative to untreated control; type: functional; settings: read-out: Activity; procedure, shortened: as §1
SK-OV-3 [19] = assay: Growth inhibition of human SKOV3 cells assessed as cell growth at 10 uM relative to untreated control; type: functional; settings: read-out: Activity
ACHN = assay: Growth inhibition of human ACHN cells assessed as cell growth at 1 nM relative to untreated control; type: functional; settings: read-out: Activity
COLO 205 [20] = assay: Growth inhibition of human COLO205 cells assessed as cell growth at 100 nM relative to untreated control; type: functional; settings: read-out: Activity; procedure, shortened: as §1
U-251 = assay: Growth inhibition of human U251 cells assessed as cell growth at 1 uM relative to untreated control; type: functional; settings: read-out: Activity
OVCAR-8 = assay: Growth inhibition of human OVCAR8 cells assessed as cell growth at 10 uM relative to untreated control; type: functional; settings: read-out: Activity
RXF 393 = assay: Growth inhibition of human RXF393 cells; type: functional
OVCAR-4 [21] = assay: Growth inhibition of human OVCAR4 cells; type: functional
BT-549 = assay: Growth inhibition of human BT549 cells assessed as cell growth at 1 nM relative to untreated control; type: functional; settings: read-out: Activity
K562 [22] = assay: Growth inhibition of human K562 cells; type: functional
SF-539 [23] = assay: Growth inhibition of human SF539 cells assessed as cell growth at 10 nM relative to untreated control; type: functional; settings: read-out: Activity
T47D = assay: Growth inhibition of human T47D cells assessed as cell growth at 100 nM relative to untreated control; type: functional; settings: read-out: Activity
SF-539 [24] = assay: Growth inhibition of human SF539 cells assessed as cell growth at 10 uM relative to untreated control; type: functional; settings: read-out: Activity
Malme-3M [25] = assay: Growth inhibition of human MALME-3M cells assessed as cell growth at 1 uM relative to untreated control; type: functional; settings: read-out: Activity
UO-31 = assay: Growth inhibition of human UO31 cells assessed as cell growth at 10 uM relative to untreated control; type: functional; settings: read-out: Activity
PC-3 [26] = assay: Increase in RASSF1A gene expression in human PC3 cells at 5 uM after 3 days hrs by RT-PCR; type: functional, cell-based
Procedure, shortened: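 PC-3 cells incubated 3 days with compound, then RNA extracted with TRIzol. 500 ng total RNA reverse-transcribed with random hexamers. RASSF1A amplified with previously described primers and conditions. Products run on 1.5% agarose and stained with ethidium bromide. Bands quantified by densitometry against untreated cells, with RASSF1A re-expression from the reference alkaloid set to 100%.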

[27] = read-out: LC50 (the source's name)

SMILES: COc1ccc2c(c1)[nH]c1c(C)c(OS(=O)(=O)c3cccc4c(N(C)C)cccc34)ccc12
- growth at 0.01 µM (LOX IMVI): 92%
- Activity (Mus musculus): Non-toxic
- growth at 1 µM (UACC-62): 28%
- growth at 10 µM (OVCAR-3 [1]): -9%
- growth at 0.001 µM (OVCAR-4 [2]): 94%
- growth at 10 µM (NCI-H522): 37%
- GI50 (MDA-MB-231): 9.3 µM
- TGI (MDA-MB-231): > 100 µM
- CC50 (MDA-MB-231; [27]): > 100 µM
- growth at 0.1 µM (HOP-92): 91%
- growth at 10 µM (PC-3 [3]): 7%
- growth at 0.1 µM (SK-OV-3 [4]): 99%
- growth at 10 µM (NCI-H23 [5]): 8%
- growth at 10 µM [6]: -2%
- GI50 (A498 [7]): 22.4 µM
- TGI (A498 [7]): 60.2 µM
- CC50 (A498 [7]; [27]): > 100 µM
- CC50 (SF-539 [8]): > 100 µM
- growth at 0.001 µM (K562 [9]): 103%
- GI50 (COLO 205 [10]): 4.24 µM
- TGI (COLO 205 [10]): > 100 µM
- CC50 (COLO 205 [10]; [27]): > 100 µM
- growth at 0.1 µM [11]: 90%
- growth at 0.01 µM (SN12C): 92%
- growth at 0.01 µM (NCI-H23 [12]): 91%
- growth at 0.01 µM (HT-29): 106%
- growth at 0.1 µM (SF-268): 96%
- growth at 0.01 µM (NCI-H460 [13]): 101%
- growth at 0.01 µM (A498 [14]): 83%
- growth at 0.1 µM (OVCAR-3 [15]): 97%
- growth at 0.1 µM (TK-10): 107%
- growth at 10 µM (EKVX): 16%
- growth at 10 µM (Malme-3M [16]): 12%
- GI50 (UACC-257): 11.5 µM
- TGI (UACC-257): > 100 µM
- CC50 (UACC-257; [27]): > 100 µM
- GI50 (NCI-H460 [17]): 3.46 µM
- TGI (NCI-H460 [17]): 55.5 µM
- CC50 (NCI-H460 [17]; [27]): > 100 µM
- growth at 10 µM (COLO 205 [18]): 1%
- growth at 10 µM (SK-OV-3 [19]): 34%
- growth at 0.001 µM (ACHN): 100%
- growth at 0.1 µM (COLO 205 [20]): 95%
- growth at 1 µM (U-251): 25%
- growth at 10 µM (OVCAR-8): 24%
- GI50 (RXF 393): 2.44 µM
- TGI (RXF 393): 5.95 µM
- CC50 (RXF 393; [27]): > 100 µM
- GI50 (OVCAR-4 [21]): 7.4 µM
- TGI (OVCAR-4 [21]): > 100 µM
- CC50 (OVCAR-4 [21]; [27]): > 100 µM
- growth at 0.001 µM (BT-549): 100%
- GI50 (K562 [22]): 3.01 µM
- TGI (K562 [22]): > 100 µM
- CC50 (K562 [22]; [27]): > 100 µM
- growth at 0.01 µM (SF-539 [23]): 95%
- growth at 0.1 µM (T47D): 82%
- growth at 10 µM (SF-539 [24]): -32%
- growth at 1 µM (Malme-3M [25]): 22%
- growth at 10 µM (UO-31): 24%
- Activity (PC-3 [26]): Active
